Measurements reported in ChEMBL document CHEMBL5608231, “Lysineless HiBiT and NanoLuc Tagging Systems as Alternative Tools for Monitoring Targeted Protein Degradation” (ACS Med Chem Lett, 2024).
Calls of active or inactive are those of the source. No cut-off for these calls is given here. Residues, ends and D or L forms follow the SMILES beside them.

Columns and labels:
[1] = target: T1, von Hippel-Lindau disease tumor suppressor/Receptor-interacting serine/threonine-protein kinase 1 (Homo sapiens, UniProt Q13546+P40337); test: PROTAC activity at VHL/wild type nLuc-fused N-terminal RIPK1 kinase domain (unknown origin) expressed in HEK293T cells assessed as induction of protein degradation measured after 24 hrs in presence of furimazine substrate by Nano-Glo luciferase based luminescence analysis; format: cell-based
Method in brief: (§1)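 HEK293T cells transiently transfected with nLuc (WT or K0)-RIPK1 kinase domain (1-324) through a 24-residue linker, expressed 24–36 h. Replated at 20,000 cells/well in Opti-MEM with 4% FBS. Treated 24 h with 1.6–1,000 nM (5-fold, 1% DMSO). Medium removed, Nano-Glo substrate 1:100 in PBS added, live-cell luminescence read. Three-parameter inhibitor fit; at least two biological batches.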
Target sequence in this assay (Q13546 whole entry, the tested form may be a part): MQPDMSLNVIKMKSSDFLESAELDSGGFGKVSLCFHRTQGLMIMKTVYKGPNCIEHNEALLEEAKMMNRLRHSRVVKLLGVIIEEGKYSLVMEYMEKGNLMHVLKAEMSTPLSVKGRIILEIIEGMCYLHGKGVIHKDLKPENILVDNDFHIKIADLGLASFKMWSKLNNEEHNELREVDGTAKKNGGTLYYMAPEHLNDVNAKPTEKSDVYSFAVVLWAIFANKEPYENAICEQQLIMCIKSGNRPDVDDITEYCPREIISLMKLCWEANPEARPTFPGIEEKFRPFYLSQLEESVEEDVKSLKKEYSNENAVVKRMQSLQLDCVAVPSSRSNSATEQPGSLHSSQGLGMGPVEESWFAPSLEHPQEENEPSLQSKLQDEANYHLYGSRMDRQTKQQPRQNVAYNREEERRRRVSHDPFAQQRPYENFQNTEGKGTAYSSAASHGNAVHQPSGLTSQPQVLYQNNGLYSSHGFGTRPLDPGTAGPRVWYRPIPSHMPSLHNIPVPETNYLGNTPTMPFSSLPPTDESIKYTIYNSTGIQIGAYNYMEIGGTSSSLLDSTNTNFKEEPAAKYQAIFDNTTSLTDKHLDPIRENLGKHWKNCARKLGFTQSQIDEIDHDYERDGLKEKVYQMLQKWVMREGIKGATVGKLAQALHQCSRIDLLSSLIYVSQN
Target sequence in this assay (P40337 whole entry, the tested form may be a part): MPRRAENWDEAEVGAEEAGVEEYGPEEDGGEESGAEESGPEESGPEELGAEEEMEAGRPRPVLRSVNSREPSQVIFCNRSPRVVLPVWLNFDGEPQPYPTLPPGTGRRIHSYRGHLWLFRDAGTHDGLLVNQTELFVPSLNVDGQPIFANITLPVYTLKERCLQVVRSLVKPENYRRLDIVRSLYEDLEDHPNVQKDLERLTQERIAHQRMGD

[2] = target: T1, von Hippel-Lindau disease tumor suppressor/Receptor-interacting serine/threonine-protein kinase 1; test: PROTAC activity at VHL/nLucK0-fused N-terminal RIPK1 kinase domain (unknown origin) expressed in HEK293T cells assessed as induction of protein degradation measured after 24 hrs in presence of furimazine substrate by Nano-Glo luciferase based luminescence analysis; format: cell-based; method in brief: as §1
Target sequence in this assay (Q13546 whole entry, the tested form may be a part): as the sequence (Q13546 whole entry, the tested form may be a part) above
Target sequence in this assay (P40337 whole entry, the tested form may be a part): as the sequence (P40337 whole entry, the tested form may be a part) above

[3] = Binding affinity to LgBiT (unknown origin) incubated for 30 mins by Nano-Glo luciferase based luminescence analysis; design: species or system Homo sapiens
Method in brief: (§2)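 Equilibrated 30 min at room temperature, then Nano-Glo substrate was added and luminescence read. EC50 from a three-parameter agonist fit; at least 3 technical replicates.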

[4] = species on record: Homo sapiens; test: Binding affinity to His-tagged LgBiT (unknown origin) assessed as off-rate constant protein immobilized on chip surface with surface density of 1000 pg/mm2 by grating-coupled interferometry
Method in brief: (§3)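 His-LgBiT, purified in-house from E. coli BL21(DE3), captured at 50 µg/mL in PBS on a Ni-charged PCP-NTA chip. Two flow channels reached 3000 and 1000 pg/mm2. Kinetics were run in 0.01 M HEPES, 0.15 M NaCl, 0.05% P20, pH 7.4. kon and koff came from a global association-then-dissociation fit.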

[5] = Binding affinity to His-tagged LgBiT (unknown origin) incubated for 30 mins by Nano-Glo luciferase based luminescence analysis; design: species or system Homo sapiens; method in brief: as §2
[6] = Binding affinity to His-tagged LgBiT (unknown origin) immobilized on chip surface with surface density of 3000 pg/mm2 by grating-coupled interferometry; design: species or system Homo sapiens; method in brief: as §3
[7] = species on record: Homo sapiens; test: Binding affinity to His-tagged LgBiT (unknown origin) assessed as on-rate constant protein immobilized on chip surface with surface density of 1000 pg/mm2 by grating-coupled interferometry; method in brief: as §3
[8] = Binding affinity to His-tagged LgBiT (unknown origin) immobilized on chip surface with surface density of 1000 pg/mm2 by grating-coupled interferometry; design: species or system Homo sapiens; method in brief: as §3
[9] = species on record: Homo sapiens; test: Binding affinity to His-tagged LgBiT (unknown origin) assessed as off-rate constant protein immobilized on chip surface with surface density of 3000 pg/mm2 by grating-coupled interferometry; method in brief: as §3
[10] = species on record: Homo sapiens; test: Binding affinity to His-tagged LgBiT (unknown origin) assessed as on-rate constant protein immobilized on chip surface with surface density of 3000 pg/mm2 by grating-coupled interferometry; method in brief: as §3
[11] = Binding affinity to His-tagged LgBiT (unknown origin) incubated for 30 mins measured after subtracting LgBiT signal in presence of PBS by Nano-Glo luciferase based luminescence analysis; design: species or system Homo sapiens
Method in brief: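 Incubated 30 min, then Nano-Glo substrate was added and luminescence read. The LgBiT-only (PBS) baseline was subtracted before the three-parameter agonist fit.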

[12] = target: T1, von Hippel-Lindau disease tumor suppressor/Receptor-interacting serine/threonine-protein kinase 1; test: PROTAC activity at VHL/wild type nLuc-fused N-terminal RIPK1 kinase domain (unknown origin) expressed in HEK293T cells assessed as induction of protein degradation at 1.6 to 1000 nM measured after 24 hrs by immunoblot analysis; format: cell-based; settings: dose 1.6-1000 nM
Method in brief: (§4)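 HEK293T cells transfected with nLuc (WT or K0)-RIPK1 kinase domain, plated in 12-well plates and treated 24 h. Lysed in RIPA with protease/phosphatase inhibitors and benzonase. 20 µg protein run on SDS-PAGE and transferred to PVDF. Probed overnight at 4 °C with anti-RIPK1 (1:1000) and β-actin (1:4000), then HRP secondary and ECL.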
Target sequence in this assay (P40337 whole entry, looked up, the tested form may be a part): as the sequence (P40337 whole entry, the tested form may be a part) above
Target sequence in this assay (Q13546 whole entry, looked up, the tested form may be a part): as the sequence (Q13546 whole entry, the tested form may be a part) above

[13] = target: T1, von Hippel-Lindau disease tumor suppressor/Receptor-interacting serine/threonine-protein kinase 1; test: PROTAC activity at VHL/wild type nLuc-fused N-terminal RIPK1 kinase domain (unknown origin) expressed in HEK293T cells assessed as induction of protein degradation measured after 24 hrs in presence of furimazine substrate by Nano-Glo luciferase based luminescence analysis relative to control; format: cell-based; method in brief: as §1
Target sequence in this assay (P40337 whole entry, looked up, the tested form may be a part): as the sequence (P40337 whole entry, the tested form may be a part) above
Target sequence in this assay (Q13546 whole entry, looked up, the tested form may be a part): as the sequence (Q13546 whole entry, the tested form may be a part) above

[14] = target: T1, von Hippel-Lindau disease tumor suppressor/Receptor-interacting serine/threonine-protein kinase 1; test: PROTAC activity at VHL/nLucK0-fused N-terminal RIPK1 kinase domain (unknown origin) expressed in HEK293T cells assessed as induction of protein degradation at 1.6 to 1000 nM measured after 24 hrs by immunoblot analysis; format: cell-based; settings: dose 1.6-1000 nM; method in brief: as §4
Target sequence in this assay (P40337 whole entry, looked up, the tested form may be a part): as the sequence (P40337 whole entry, the tested form may be a part) above
Target sequence in this assay (Q13546 whole entry, looked up, the tested form may be a part): as the sequence (Q13546 whole entry, the tested form may be a part) above

K [4] | K [7] | K [9] | K [10] | EC50 [11] [nM] | Structure (SMILES) | further results
 |  |  |  |  | Cc1ncsc1-c1ccc([C@H](C)NC(=O)[C@H]2C[C@H](O)CN2C(=O)[C@@H](NC(=O)CCCCCCCCCCC(=O)NCCCn2cc(-c3ccc4c(c3)CCN4C(=O)Cc3cccc(OC(F)(F)F)c3)c3c(N)ncnc32)C(C)(C)C)cc1 | DC50 [1]: Not Active; DC50 [2]: Not Active
5 10^-4/s | 7.7 10^5/M/s | 6.7 10^-3/s | 3.6 10^5/M/s | 16 | CC[C@H](C)[C@H](NC(=O)[C@H](CCCNC(=N)N)NC(=O)[C@H](CCCNC(=N)N)NC(=O)[C@H](Cc1ccccc1)NC(=O)[C@H](CC(C)C)NC(=O)[C@H](CCCNC(=N)N)NC(=O)[C@H](Cc1c[nH]c2ccccc12)NC(=O)CNC(=O)[C@H](CO)NC(=O)[C@@H](N)C(C)C)C(=O)N[C@@H](CO)C(=O)O (H-VSGWRLFRRIS-OH) | EC50 [3]: 6.2 nM; EC50 [5]: 8.7 nM; Kd [6]: 1.8 nM; Kd [8]: 0.7 nM
 |  |  |  |  | Cc1ncsc1-c1ccc([C@H](C)NC(=O)[C@@H]2C[C@@H](O)CN2C(=O)[C@@H](NC(=O)CCCCCCCCCCC(=O)NCCCn2cc(-c3ccc4c(c3)CCN4C(=O)Cc3cccc(OC(F)(F)F)c3)c3c(N)ncnc32)C(C)(C)C)cc1 | Activity [12]: Active; %max [13]: 91.5%; Activity [14]: Active
1.3 10^-3/s | 7.5 10^5/M/s | 1.4 10^-3/s | 3 10^5/M/s | 24 | CC[C@H](C)[C@H](NC(=O)[C@H](CCCCN)NC(=O)[C@H](CCCCN)NC(=O)[C@H](Cc1ccccc1)NC(=O)[C@H](CC(C)C)NC(=O)[C@H](CCCNC(=N)N)NC(=O)[C@H](Cc1c[nH]c2ccccc12)NC(=O)CNC(=O)[C@H](CO)NC(=O)[C@@H](N)C(C)C)C(=O)N[C@@H](CO)C(=O)O | 
